# Test results taken from ChEMBL document CHEMBL4130405, “Iridoid Glycosides from the Twigs of Sambucus williamsii var. coreana and Their Biological Activities” (J Nat Prod, 2017).
# Tests used:
# A549 = test: Cytotoxicity against human A549 cells after 48 hrs by SRB assay; assay type: functional, cell-based; settings: A549, 48 h
# Procedure, shortened: (§1)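 Cells from ATCC were seeded and left 24 h at 37 °C under 5% CO2. Attached cells were then exposed for 48 h to serial dilutions of 30, 10, 3, 1, 0.3 and 0.1 μM. Cells were fixed with cold 10% TCA at 4 °C for 1 h and stained with 0.4% SRB for 30 min at room temperature. Dye was solubilized in 10 mM Tris base (pH 10.5) and absorbance read at 520 nm. Etoposide served as positive control. IC50 is the mean ± SD of three independent experiments.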
# SK-OV-3 = test: Cytotoxicity against human SKOV3 cells after 48 hrs by SRB assay; assay type: functional, cell-based; settings: SK-OV-3, 48 h; procedure, shortened: as §1
# SK-MEL-2 = test: Cytotoxicity against human SK-MEL-2 cells after 48 hrs by SRB assay; assay type: functional, cell-based; settings: SK-MEL-2, 48 h; procedure, shortened: as §1
# BT-549 = test: Cytotoxicity against human BT549 cells after 48 hrs by SRB assay; assay type: functional, cell-based; settings: BT-549, 48 h; procedure, shortened: as §1
# BV-2 = test: Antineuroinflammatory activity in mouse BV2 cells assessed as inhibition of LPS-induced nitric oxide production pretreated for 30 mins followed by LPS-stimulation after 24 hrs by Griess assay; assay type: functional, cell-based
# Procedure, shortened: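 BV-2 microglia were pretreated with compound for 30 min, then stimulated with LPS (100 ng/mL) for 24 h. Nitrite in the supernatant was mixed with an equal volume of Griess reagent (1% sulfanilamide, 0.1% naphthylethylenediamine in 5% phosphoric acid) for 10 min and read at 570 nm. Values were quantified against a sodium nitrite standard curve. L-NMMA served as positive control. IC50 is the concentration giving 50% inhibition of NO production; three independent experiments.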
# [1] = Cytotoxicity against mouse BV2 cells assessed as cell viability at 20 uM by MTT assay relative to control; assay type: cell-based, BV-2; settings: read-out: Activity
# Procedure, shortened: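 Viability of LPS-activated BV-2 cells was measured after 24 h treatment with 20 μM compound. Read-out was MTT, expressed as percent. Values are means ± SD of three independent experiments.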
# C6 = test: Induction of NGF secretion in rat C6 cells at 20 uM after 24 hrs by ELISA relative to control; assay type: functional
# Procedure, shortened: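 C6 glioma cells were seeded at 1 × 10^5 cells/well in DMEM with 10% FBS. After 24 h, cells were exposed to 20 μM compound in DMEM with 2% FBS for 24 h. NGF secreted into the conditioned medium was measured by ELISA as percent of untreated control (100%). 6-Shogaol served as positive control. Data are mean ± SD of three independent experiments in triplicate.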
# [2] = Cytotoxicity against rat C6 cells assessed as cell viability at 20 uM after 24 hrs by MTT assay relative to control; assay type: cell-based; settings: read-out: Activity
# Procedure, shortened: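 C6 glioma cells were kept in DMEM with 10% FBS and seeded at 1 × 10^5 cells/well. After 24 h, cells were treated with 20 μM compound in DMEM with 2% FBS for 24 h. MTT reagent was added for 1 h at 37 °C, formazan dissolved in DMSO and absorbance read at 570 nm. Results are percent, mean ± SD of three independent experiments.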
Structure (SMILES),IC50 (BV-2),IC50 (A549),IC50 (SK-OV-3),IC50 (SK-MEL-2),IC50 (BT-549),viability at 20 µM [1],Activity (C6),"viability at 24 h, 20 µM [2]"
CC(=O)OC[C@@]1(O)CC[C@@H]2C(CO[C@@H]3O[C@H](CO)[C@@H](O)[C@H](O)[C@H]3OC(=O)/C=C/c3ccc(O)cc3)=CO[C@@H](OC(=O)CC(C)C)[C@@H]21,29.8 µM,> 10 µM,> 10 µM,> 10 µM,> 10 µM,143%,158.7%,120%
COc1cc([C@@H]2c3cc4c(cc3[C@@H](O[C@@H]3O[C@@H]5CO[C@@H](C)O[C@H]5[C@H](O)[C@H]3O)[C@H]3COC(=O)[C@H]23)OCO4)cc(OC)c1O [ETOPOSIDE],–,1.1 µM,2.9 µM,0.2 µM,1 µM,–,–,–
CC(=O)OC[C@@]1(O)CC[C@@H]2C(CO[C@@H]3O[C@H](CO)[C@@H](O)[C@H](O)[C@H]3OC(=O)/C=C\c3ccc(O)cc3)=CO[C@@H](OC(=O)CC(C)C)[C@@H]21,1.2 to 1.22 µM,> 10 µM,7.5 µM,5.2 µM,4 µM,130%,134.1%,104%
CNC(=N)NCCC[C@H](N)C(=O)O [TILARGININE],13.2 µM,–,–,–,–,120%,–,–
CCC(C)C(=O)O[C@@H]1OC=C(CO[C@@H]2O[C@H](CO)[C@@H](O)[C@H](O)[C@H]2OC(=O)/C=C/c2ccc(O)cc2)[C@H]2CC[C@](O)(CO)[C@@H]12 (some centres not stated),1.25 to 1.3 µM,3.8 µM,1.9 µM,1.4 µM,1.3 µM,136%,145.4%,101%
CCCCC/C=C/C(=O)CCc1ccc(O)c(OC)c1 [SHOGAOL],–,–,–,–,–,–,146.3%,98.8%

# Now from value to compound, other results behind:
IC50 (BV-2),Structure (SMILES),IC50 (A549),IC50 (SK-OV-3),IC50 (SK-MEL-2),IC50 (BT-549),viability at 20 µM [1],Activity (C6),"viability at 24 h, 20 µM [2]"
112 µM,CC(C)CC(=O)O[C@@H]1OC=C(CO[C@@H]2O[C@H](CO)[C@@H](O)[C@H](O)[C@H]2O)[C@H]2C[C@H](O)[C@](O)(CO)[C@@H]12,> 10 µM,> 10 µM,> 10 µM,> 10 µM,103%,107.4%,116%
94.2 µM,C=C1[C@@H]2O[C@@H](OC)[C@@H]3[C@H](CC[C@H]13)O2,> 10 µM,> 10 µM,> 10 µM,> 10 µM,104%,133.4%,106%
0.9 to 0.95 µM,CC(C)CC(=O)O[C@@H]1OC=C(CO[C@@H]2O[C@H](CO)[C@@H](O)[C@H](O)[C@H]2OC(=O)/C=C\c2ccc(O)cc2)[C@H]2CC[C@](O)(CO)[C@@H]12,> 10 µM,> 10 µM,8.4 µM,8.7 µM,103%,147%,102%
110 µM,C=C1[C@@H]2O[C@@H](OC)[C@@H]3[C@@H](O2)[C@@H](O)C[C@H]13,> 10 µM,> 10 µM,> 10 µM,> 10 µM,36%,152.6%,111%
45.5 µM,CC(C)CC(=O)O[C@@H]1OC=C(CO[C@@H]2O[C@H](CO)[C@@H](O)[C@H](O)[C@H]2OC(=O)/C=C/c2ccc(O)cc2)[C@H]2CC[C@](O)(CO)[C@@H]12,> 10 µM,> 10 µM,> 10 µM,> 10 µM,102%,130.4%,115%
